Assay outcomes as filed in PubChem BioAssay.
CHT PAM = allosterically activates the human high affinity choline transporter; B-score at 10 µM; 0.49% of 310,000 active; Q9GZV3; AID 488977; CHT-expressing cells, membrane potential dye, choline EC20; hits give high values; LV-AA mutant CHT in HEK293 cells;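 active = initial fluorescence not abnormally high and integrated response B-score, plate-corrected, over 3 SD above library mean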
Target sequence (Q9GZV3 whole entry, looked up): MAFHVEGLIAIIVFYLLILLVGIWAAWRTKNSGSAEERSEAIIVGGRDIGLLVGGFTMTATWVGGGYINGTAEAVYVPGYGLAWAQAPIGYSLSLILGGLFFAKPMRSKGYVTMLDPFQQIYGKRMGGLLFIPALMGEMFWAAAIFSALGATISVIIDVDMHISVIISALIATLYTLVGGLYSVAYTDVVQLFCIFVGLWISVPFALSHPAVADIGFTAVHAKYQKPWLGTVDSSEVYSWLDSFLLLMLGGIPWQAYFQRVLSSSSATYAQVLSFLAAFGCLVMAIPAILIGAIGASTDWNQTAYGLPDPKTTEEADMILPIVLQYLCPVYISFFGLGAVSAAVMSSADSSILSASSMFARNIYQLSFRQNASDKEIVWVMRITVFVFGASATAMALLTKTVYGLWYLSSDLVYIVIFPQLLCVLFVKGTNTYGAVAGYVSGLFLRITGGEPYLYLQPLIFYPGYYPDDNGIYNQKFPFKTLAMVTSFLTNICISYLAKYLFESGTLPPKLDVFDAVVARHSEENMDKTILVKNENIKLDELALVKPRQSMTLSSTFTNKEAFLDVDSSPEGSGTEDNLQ
CHT inh = inhibits the human high affinity choline transporter. Q9GZV3. CHT-expressing cells, membrane potential dye, choline response; hits give low values. B-score at 10 µM. 0.86% of 310,000 active. AID 488975;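 active = B-score over 3 SD under the library average, and starting fluorescence ratio not unusually high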;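 also: choline stimulus applied at its EC90 after an EC20 pre-addition; B-score computed on integrated fluorescence ratio after choline addition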
Lipid droplet = modulators of hepatic lipid droplet formation. AML12 mouse hepatocytes, oleate lipid droplets, BODIPY imaging. inhibition, % at 6.5 µM. 0.4% of 240,000 active. AID 1656;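 active = lipid droplet intensity inhibited by at least 50%, with more than 500 cells counted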
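Test system: AML12 mouse liver cells; schedule: overnight exposure; technique: high-content imaging of BODIPY-stained droplets and DAPI nuclei; read-out: % inhibition of corrected integrated BODIPY droplet signal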
HSF1 inh = HSF1 inhibition; NIH3T3-HGL HSE-luciferase, MG132-induced, luminescence 8 h; hits give low values; activity change, negative = inhibition, % at 7.5 µM (by protocol); 0.77% of 300,000 active;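 active = more than half of replicate wells show activity change below -50%, luminescence cut by over half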;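 also: luciferase reports HSF-1 transcriptional activity via heat shock element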
PHOSPHO1 block = PHOSPHO1 (human) inhibition. Q8TCT1. recombinant PHOSPHO1, absorbance phosphatase assay. inhibition, % at 13.3 µM. 1.1% of 290,000 active; in the data active = inhibition above about 60%
HSF1 activator = increases HSF-1 driven luciferase reporter signal; NIH3T3-HGL HSF-1 luciferase reporter, MG132, 8 h; 100% = twice DMSO control signal; activation, % at 9 µM; 1.7% of 300,000 active; AID 504408;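 active = mean replicate activation of at least 50% with a set share of replicates each reaching 50%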
Hits are given with their value. The list is not random: actives were taken first. Their share in the collection is about 4.9%.

`S=c1c2c(nc3nc[nH]n13)CCC2` gave CHT PAM inactive, CHT inh inactive, Lipid droplet inactive, HSF1 inh inactive, PHOSPHO1 block 92.7 and HSF1 activator inactive.
Screening CC1CN(C(=O)COC(=O)c2cc(Cl)ccc2[N+](=O)[O-])CC(C)O1 (configuration not stated) returned CHT PAM inactive, CHT inh inactive, Lipid droplet inactive, HSF1 inh inactive, PHOSPHO1 block inactive and HSF1 activator inactive.
For COc1ccc(NC(=S)NCCCCCC(=O)C[N+](=O)[O-])cc1 the results were CHT PAM inactive, CHT inh inactive, Lipid droplet inactive, HSF1 inh inactive, PHOSPHO1 block 77 and HSF1 activator inactive.
For CC(C)CN(CC(C)C)CC(O)COc1ccccc1Br (configuration not stated) the results were CHT PAM inactive, CHT inh inactive, Lipid droplet inactive, HSF1 inh inactive, PHOSPHO1 block inactive and HSF1 activator inactive.
`CCOC(=O)CCc1c(C)nc(SCC(=O)O)c(C#N)c1C` gave CHT PAM inactive, CHT inh inactive, HSF1 inh inactive, PHOSPHO1 block inactive and HSF1 activator inactive.
CSc1sc2ccccc2[n+]1CCCS(=O)(=O)[O-] was read as CHT PAM inactive, CHT inh inactive, HSF1 inh inactive, PHOSPHO1 block 89 and HSF1 activator inactive.
For CCn1c(SCC(=O)N2CCCCCC2)nc2c(c1=O)SCC2 the results were CHT PAM inactive, CHT inh inactive, Lipid droplet inactive, HSF1 inh inactive, PHOSPHO1 block inactive and HSF1 activator inactive.
For Nc1ncnc2c(C3OC(CO)C(O)C3O)c[nH]c12 (configuration not stated) the results were HSF1 inh 91 and HSF1 activator 91.
Screening CS(=O)(=O)N(CC(=O)N1CCN(c2ccccc2)CC1)c1cccc(Br)c1 returned CHT PAM inactive, CHT inh inactive, HSF1 inh inactive, PHOSPHO1 block 98 and HSF1 activator inactive.
N=c1c(C(=O)NCC2CCCO2)cc2c(=O)n3ccccc3nc2n1Cc1ccc(Cl)cc1 (configuration not stated) was read as CHT PAM inactive, CHT inh inactive, Lipid droplet inactive, HSF1 inh inactive, PHOSPHO1 block inactive and HSF1 activator 57.
COc1ccc(/C(N)=N/OC(=O)CSc2ccc(C)cc2)cc1OC was read as CHT PAM inactive, CHT inh inactive, HSF1 inh inactive, PHOSPHO1 block inactive and HSF1 activator 57.
`Cc1ccc(C(=O)/C=C\Nc2ccc(C)c(C)c2)cc1` gave CHT PAM inactive, CHT inh inactive, Lipid droplet inactive, HSF1 inh inactive, PHOSPHO1 block inactive and HSF1 activator 56.
Cc1nc(N2CCCCC2)c(C#N)c(C)c1[N+](=O)[O-] was read as CHT PAM inactive, CHT inh inactive, Lipid droplet inactive, HSF1 inh inactive, PHOSPHO1 block inactive and HSF1 activator inactive.
COc1ccc(-c2cn3c(C)c(C(=O)Nc4ccncc4)sc3n2)cc1 was read as CHT PAM inactive, CHT inh inactive, HSF1 inh inactive, PHOSPHO1 block 94.2 and HSF1 activator inactive.
Cc1ccc(NC(=O)CSc2nc3ccccc3c(=O)n2CCCN2CCCCC2)cc1C was read as CHT PAM 7.28, CHT inh inactive, HSF1 inh inactive, PHOSPHO1 block inactive and HSF1 activator inactive.
For Cc1c(C=O)c2ccccn2c1C(=O)c1ccccc1 the results were CHT PAM inactive, CHT inh inactive, Lipid droplet inactive, HSF1 inh inactive, PHOSPHO1 block inactive and HSF1 activator inactive.
For CCN(CC)CCOC(=O)c1ccc(N)cc1 the results were CHT PAM inactive, CHT inh inactive, Lipid droplet inactive, HSF1 inh -78, PHOSPHO1 block inactive and HSF1 activator inactive.
COc1ccccc1-c1cc(C(F)(F)F)nc(S(=O)(=O)CCCC(=O)NCc2ccc(F)cc2)n1 was read as CHT PAM inactive, CHT inh inactive, Lipid droplet inactive, HSF1 inh -80, PHOSPHO1 block inactive and HSF1 activator inactive.
Nc1c(-c2ccccc2)cnn1-c1cccc([N+](=O)[O-])c1 was read as CHT PAM inactive, CHT inh inactive, HSF1 inh inactive, PHOSPHO1 block 65 and HSF1 activator inactive.
`Cc1ccc(S(=O)(=O)CC(=O)Nc2nc(C(C)(C)C)cs2)cc1` gave CHT PAM inactive, CHT inh inactive, Lipid droplet inactive, HSF1 inh inactive, PHOSPHO1 block inactive and HSF1 activator inactive.
`COCCCN=C(c1ccco1)n1c(=S)nc(-c2ccco2)n(CCCOC)c1=S` gave CHT PAM inactive, CHT inh inactive, HSF1 inh inactive, PHOSPHO1 block 98 and HSF1 activator inactive.
O=C(CCc1nc2ccccc2[nH]1)Nc1ccc(F)cc1 was read as CHT PAM inactive, CHT inh inactive, Lipid droplet inactive, HSF1 inh inactive, PHOSPHO1 block inactive and HSF1 activator inactive.
`COCCCn1c(SCC(=O)OC2CCCCC2)nnc1-c1ccco1` gave CHT PAM inactive, CHT inh inactive, HSF1 inh inactive, PHOSPHO1 block inactive and HSF1 activator inactive.
Screening Cc1cc(C)cc(NC(=O)c2nccnc2C(=O)O)c1 returned CHT PAM inactive, CHT inh inactive, HSF1 inh inactive, PHOSPHO1 block inactive and HSF1 activator inactive.
CC(C)(C)C(=O)Nc1nc(=S)ss1 was read as CHT PAM inactive, CHT inh -5.49, Lipid droplet inactive, HSF1 inh inactive, PHOSPHO1 block inactive and HSF1 activator inactive.
Screening Cn1c(NCCCN2CCOCC2)nc2c1c(=O)n(Cc1ccc(Cl)c(Cl)c1)c(=O)n2C returned CHT PAM inactive, CHT inh inactive, Lipid droplet inactive, HSF1 inh inactive, PHOSPHO1 block inactive and HSF1 activator inactive.
`COc1ccc(C(=O)N2CC(=O)Nc3ccc(F)cc3C2c2ccccc2)cc1` (configuration not stated) gave CHT PAM inactive, CHT inh inactive, Lipid droplet inactive, HSF1 inh inactive and HSF1 activator inactive.
For CC(=O)N1CCc2cc(S(=O)(=O)NCCCN3CCCCC3)ccc21 the results were CHT PAM inactive, CHT inh inactive, Lipid droplet inactive, HSF1 inh inactive, PHOSPHO1 block inactive and HSF1 activator inactive.
CCOCCSC1=C(C#N)C(c2cccs2)C(C(C)=O)=C(C)N1 (configuration not stated) was read as CHT PAM inactive, CHT inh inactive, Lipid droplet inactive, HSF1 inh inactive, PHOSPHO1 block inactive and HSF1 activator inactive.
CC1CN(C(=S)Nc2ccccc2)CC(C)O1 (configuration not stated) was read as CHT PAM inactive, CHT inh inactive, Lipid droplet inactive, HSF1 inh inactive, PHOSPHO1 block inactive and HSF1 activator inactive.
